Sampled rows, rich in hits. Any-hit rate of the full collection: about 2.5%.
TRPC4 potent: allosteric potentiators of mouse TRPC4 channel; HEK293 TRPC4beta/mu-opioid, DAMGO EC20, Fluo-4 Ca2+ flux; active compounds read high; B-score at 10 µM; 0.42% of 310,000 active;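 active = B-score of calcium response area above 5 SD of library B-scores, with initial fluorescence ratio within 5 SD of library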;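 note: B-score of integrated fluorescence ratio over time as area under calcium response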
Target sequence (Q9QUQ5 whole entry, looked up): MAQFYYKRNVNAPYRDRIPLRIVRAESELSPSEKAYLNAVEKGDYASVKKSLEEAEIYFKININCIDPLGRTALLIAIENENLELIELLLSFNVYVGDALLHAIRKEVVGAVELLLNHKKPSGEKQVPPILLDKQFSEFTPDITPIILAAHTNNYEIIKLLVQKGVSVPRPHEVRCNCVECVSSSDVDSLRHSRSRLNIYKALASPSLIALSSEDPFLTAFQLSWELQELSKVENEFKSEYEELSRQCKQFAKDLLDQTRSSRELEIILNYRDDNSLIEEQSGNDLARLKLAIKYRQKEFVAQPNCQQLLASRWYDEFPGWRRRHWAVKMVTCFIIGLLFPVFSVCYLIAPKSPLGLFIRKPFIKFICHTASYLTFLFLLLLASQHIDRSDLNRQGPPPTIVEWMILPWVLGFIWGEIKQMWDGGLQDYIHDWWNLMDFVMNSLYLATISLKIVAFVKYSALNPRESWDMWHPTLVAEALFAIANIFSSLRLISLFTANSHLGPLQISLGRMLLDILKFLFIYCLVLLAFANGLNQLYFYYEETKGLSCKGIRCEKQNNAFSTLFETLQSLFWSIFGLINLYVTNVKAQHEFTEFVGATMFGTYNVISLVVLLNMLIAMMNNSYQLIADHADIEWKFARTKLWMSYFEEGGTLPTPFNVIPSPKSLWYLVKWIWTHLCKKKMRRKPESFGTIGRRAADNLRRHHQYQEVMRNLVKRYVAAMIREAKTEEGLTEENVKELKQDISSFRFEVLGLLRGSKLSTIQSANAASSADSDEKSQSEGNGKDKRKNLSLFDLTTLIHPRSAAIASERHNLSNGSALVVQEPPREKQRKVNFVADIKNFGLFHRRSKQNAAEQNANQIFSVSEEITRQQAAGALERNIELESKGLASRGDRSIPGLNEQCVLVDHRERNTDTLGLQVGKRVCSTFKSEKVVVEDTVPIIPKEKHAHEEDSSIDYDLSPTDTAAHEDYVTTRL
Pemphigus Ab inh: blocks pemphigus antibody binding to human desmoglein-3. P32926. DSG3-coupled beads, scFv-anti-DSG3-GFP binding, flow cytometry; active compounds read low. binding (percent of control), % at 10 µM. 0.48% of 310,000 active;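 active = binding more than 3 SD below its plate's average and above zero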;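 note: hits lower antibody fragment binding to DSG3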
TRPC4 act: opens the mouse TRPC4 cation channel; AID 2237; B-score at 10 µM; 0.49% of 310,000 active; HEK293 TRPC4beta/mu-opioid, Fluo4 calcium fluorescence; active compounds read high; Q9QUQ5;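 active = B-score above 5 SD of library B-scores, and initial fluorescence ratio not above library mean plus 5 SD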;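 note: positive B-score marks a calcium rise read as TRPC4 activation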
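Assay system – TRPC4beta and mu-opioid receptor HEK293 stable cells · Measured by – Fluo4 fluorescence, kinetic · Schedule – dye loading 45 min room temperature, 110 s kinetic read · Read-out – B-scored integrated calcium fluorescence ratio · Controls – buffer and maximal DAMGO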
TRPC6 inhibitor: inhibitors of mouse TRPC6 channel | Q61143 | HEK293-TRPC6, membrane potential dye, ACh-evoked depolarization; active compounds read low | B-score at 10 µM | 1.1% of 310,000 active;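 active = B-score under library mean minus 3 SD, initial fluorescence not abnormally high, positive integrated signal ratio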;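 note: B-score derived from integrated fluorescence ratio over the kinetic read; more negative B-score means stronger inhibition of depolarization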
TRPC4 inh: inhibitors of mouse TRPC4 channel | HEK293 TRPC4beta/mu-opioid, DAMGO-evoked Fluo4 calcium flux; active compounds read low | AID 2247 | 0.39% of 300,000 active | B-score at 10 µM | Q9QUQ5;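 active = B-score over 3 SD under the library average, no early fluorescence shift, positive overall ratio signal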
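Assay system: Stable TRPC4beta/mu-opioid receptor HEK293 cells | Reagent: DAMGO in two steps, submaximal then maximal | Compound dosing: Single concentration per test compound | Signal: Fluo4 Ca2+ flux fluorescence | Evaluation: Per-well B score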
TRPC6 act: mouse TRPC6 channel activation; Q61143; 0.13% of 310,000 active; AID 2550; B-score at 10 µM; HEK293-TRPC6 membrane potential dye fluorescence; active compounds read high;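 active = B-score of the integrated fluorescence ratio above library mean plus 3 SD, and starting fluorescence ratio within library mean plus 5 SD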;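 note: higher score means more depolarization so channel activation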
Numbers without * were called inactive; i = inactive; nt = no result shown.

SMILES	TRPC4 potent	Pemphigus Ab inh	TRPC4 act	TRPC6 inhibitor	TRPC4 inh	TRPC6 act
Cc1ccc(NC(=O)c2sc(N)nc2-c2ccc([N+](=O)[O-])cc2)cc1C	i	63*	i	i	i	i
O=C(Nc1ccccc1N1CCCC1)c1cc2ccccc2o1	i	96	i	i	i	i
COc1cc(C(=O)Nc2ccc3c(c2)Cc2cc(NC(=O)c4cc(OC)c(OC)c(OC)c4)ccc2-3)cc(OC)c1OC	i	98	i	i	i	i
CCCCN(C(=O)c1cccc2c(=O)c(C)c(-c3ccccc3)oc12)c1ccccc1	32*	100	i	i	i	i
COc1cc(/C=C2\SC(=S)N(NS(=O)(=O)c3ccc(C)cc3)C2=O)cc(OC)c1OC	i	99	i	i	-6*	i
CC(C)(C)NC(=O)COC(=O)c1ccc(Cl)c(S(N)(=O)=O)c1	i	114	i	i	i	i
Cc1cc(NCc2ccccc2)nc(N2CCOCC2)n1	i	107	i	i	-6*	i
O=C(NCCNC1CCC(c2ccccc2)CC1)c1ccc(F)cc1 (configuration not stated)	i	106	61*	i	i	i
CCOC(=O)c1c(NC(=O)C2CCCCC2C(=O)O)sc2c1CCCCC2 (configuration not stated)	i	110	i	i	-7*	i
COc1ccc(-c2nn(-c3ccccc3)cc2/C=C2/SC(=S)N(Cc3ccco3)C2=O)c(C)c1	i	87*	i	i	i	i
Clc1ccccc1CSc1nc2ccncc2[nH]1	i	109	i	i	-6*	i
O=C(NNC(=S)NC(=O)c1ccc(F)cc1)c1ccncc1	nt	98	nt	nt	nt	nt
Cc1ccn2c(NC3CCCC3)c(-c3cccs3)nc2c1	i	99	i	i	-6*	i
CC(=O)NC(CC(=O)OCC(=O)N1CCc2ccccc21)c1ccccc1 (configuration not stated)	i	101	i	i	i	i
Cc1nc(-c2ccc(Br)cc2)ccc1C(=O)O	i	90	i	i	i	i
CCOC(=O)C1(Cc2ccccc2)CCN(Cc2ccc(C)s2)CC1	i	98	i	i	-8*	i
Fc1c(F)c(F)c(N=Cc2ccc3ncccc3c2)c(F)c1F	i	111	i	i	i	i
O=CNC(n1cnc2c(N3CCOCC3)ncnc21)C(Cl)(Cl)Cl (configuration not stated)	i	88	i	i	i	i
CCOC(=O)c1cc2c(ccc3ccccc32)oc1=O	i	101	i	i	nt	i
CCOC(=O)N1CCC(N2CCCC(C(=O)c3ccccc3OC)C2)CC1 (configuration not stated)	i	97	i	i	i	i
Cc1cccc(CN2CCCC(C(=O)N3CCCCC3)C2)c1 (configuration not stated)	i	97	i	i	i	i
CC(C)Sc1nc2c(c(=O)[nH]c(=O)n2C)n1Cc1ccc(Cl)cc1	i	101	i	i	i	i
O=C(C1CCCN(Cc2ccccc2F)C1)N1CCc2ccccc2C1 (configuration not stated)	i	96	110*	i	i	i
O=C(CNc1cc(S(=O)(=O)N2CCOCC2)ccc1NCC1CCCO1)Nc1cccc(F)c1 (configuration not stated)	i	105	i	i	i	i
Fc1ccc(-c2nn(-c3ccccc3)cc2CNCc2ccccc2)cc1	i	nt	96*	i	i	i
SMILES	TRPC4 potent	Pemphigus Ab inh	TRPC4 act	TRPC6 inhibitor	TRPC4 inh	TRPC6 act
O=C1NC(=O)C(=C2CCOC2=O)N1	nt	108	nt	nt	nt	nt
C/C(=N\NC(=O)c1ccccc1Cl)c1ccccn1	i	61*	i	i	i	i
CCOC(=O)CC(=O)CSc1ccc2nnc(-c3cccc(F)c3)n2n1	i	97	i	i	i	i
C[C@H](CO)N1C[C@H](C)[C@@H](CN(C)C(=O)Nc2ccc3c(c2)OCO3)Oc2c(NS(=O)(=O)c3ccc(F)cc3)cccc2C1=O	nt	101	nt	nt	nt	nt
CCN1CC2=C(OC(N)=C(C#N)C2c2ccccc2)/C(=C\c2ccccc2)C1 (configuration not stated)	i	123	i	i	i	i
O=C(COc1ccccc1)Nc1ccccc1Cl	i	109	i	i	i	i
CC(NC(=O)C1CC1)C(c1cccs1)N1CCN(c2ccccc2)CC1 (configuration not stated)	i	102	44*	i	i	i
CCOC(=O)Cn1c(=O)oc2cc(S(=O)(=O)Nc3ccc(F)cc3)ccc21	i	107	47*	i	i	i
COc1ccccc1CCC(=O)Nc1cc(S(=O)(=O)N2CCCCC2)ccc1N1CCN(C)CC1	i	100	134*	i	i	i
O=C(Nc1ccccc1)c1ccc(C(=O)Nc2ccccc2)nc1	i	23*	i	i	i	i
Cc1ccc2nc3c(cc(C(=O)NC4CCCC4)c(=N)n3CCCn3ccnc3)c(=O)n2c1	i	nt	i	-5.5*	i	i
CCn1c(NC2CCCCC2)nc2ccccc21	i	nt	i	i	-6*	i
Cc1cccc(Cl)c1NC(=S)N1CCN(c2ccc([N+](=O)[O-])cn2)CC1	i	119	i	i	i	i
CSCCC(NC(=O)C12CC3CC(CC(C3)C1)C2)C(=O)OCC(=O)c1ccc(C)cc1 (configuration not stated)	i	53*	i	i	i	i
CN(C)c1ccc(N=Nc2ccccc2C(=O)OCC(=O)N(C)C2CCCCC2)cc1	11*	105	i	i	i	i
CCn1c(SCC(=O)Nc2ccccc2)nc2ccccc2c1=O	i	99	i	i	-5*	i
Cc1cccc(NC(=O)CNC(=O)COc2ccc(-c3ccc(C#N)cc3)cc2)c1C	i	98	i	i	i	i
CCOc1ccc(-c2csc(NC(=O)c3cccc(N4C(=O)CCC4=O)c3)n2)cc1	i	57*	i	i	i	i
Cc1ccc(C2=CC(c3ccccc3)n3ncnc3N2)cc1 (configuration not stated)	i	104	i	i	nt	i
COC(=O)C1=CN(c2ccc(OC)cc2)C=C(C(=O)OC)C1c1cc(OC)c(OC)cc1OC	i	108	i	i	i	i
CN(C)CCCSc1nc(-c2ccccc2)nc2c1CCC2	16*	176	i	i	i	i
C=CC[n+]1ccc(/C=C2\C=Cc3cc(C)ccc3N2CC)c2ccccc21	nt	97	nt	nt	nt	nt
C=CCOc1cccc(C(=O)/C=C2/C(=O)Nc3ccccc32)c1	i	94	i	i	i	i
CC(C)(C)NCC(O)CON=C1c2ccccc2-c2ccccc21 (configuration not stated)	10*	102	i	i	i	i
CCC(C(=O)NC1CCCCCC1)c1ccccc1 (configuration not stated)	i	104	i	i	i	i
